In ChEMBL document CHEMBL4257549, “Design, synthesis and biological evaluation of benzimidazole-rhodanine conjugates as potent topoisomerase II inhibitors” (Medchemcomm, 2018) one finds IC50, inhibition and Activity data, which are given here for four compounds.

One assay deals with Raji. In words: Cytotoxicity against human Raji cells after 48 hrs by MTT assay. It is filed as functional, cell-based. In outline:
(§1)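 Cells seeded at 5000 per well, left overnight, then exposed to compound at 0–50 μM for 48 h. MTT (20 μL of 2.5 mg mL−1) added for a further 4 h at 37 °C, formazan dissolved in DMSO, absorbance read at 570 nm. Quadruplicate wells, N > 2 determinations, mean IC50 taken as the concentration reducing cell number to 50%.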
For orientation: Tetrazolium dyes change colour on reduction, which living cells bring about.

The species entered for assay [1] is Homo sapiens. Put plainly: Inhibition of human topoisomerase 2-mediated pBR322 DNA relaxation at 20 uM after 30 mins by agarose gel electrophoresis.
Another assay relates to PC-3. In words: Cytotoxicity against human PC3 cells after 48 hrs by MTT assay. It is filed as functional, cell-based. The following applies: PC-3, 48 h. In outline:
as §1

Another assay deals with MDA-MB-231. Put plainly: Cytotoxicity against human MDA-MB-231 cells after 48 hrs by MTT assay. It is filed as functional, cell-based. The following applies: MDA-MB-231, 48 h. In outline:
as §1

The species named for assay [2] is Homo sapiens. In words: Poison activity at human topoisomerase 2 assessed as transformation of supercoiled pBR322 DNA to linear pBR322 DNA at 100 uM after 6 mins by agarose gel electrophoresis.
Another assay relates to A549. Put plainly: Cytotoxicity against human A549 cells after 48 hrs by MTT assay. The class given is functional, cell-based. Conditions: A549, 48 h. In outline: as §1
A further assay relates to HeLa. In words: Cytotoxicity against human HeLa cells after 48 hrs by MTT assay. The class given is functional, cell-based. In outline:
as §1

A further assay deals with HL-60. In words: Cytotoxicity against human HL60 cells after 48 hrs by MTT assay. The following applies: HL-60, 48 h. It is filed as functional, cell-based. In outline: as §1
For assay [3], the species on record is Homo sapiens. Put plainly: Inhibition of human topoisomerase 2-mediated pBR322 DNA relaxation at 100 uM after 30 mins by agarose gel electrophoresis.
Assay [4] is filed under the species Homo sapiens. In words: Inhibition of human topoisomerase 2-mediated pBR322 DNA relaxation at 10 uM after 30 mins by agarose gel electrophoresis.
For assay [5], the species on record is Homo sapiens. In words: Inhibition of catalytic activity of human topoisomerase 2 assessed as decrease in levels of linear pBR322 DNA trapped by etoposide at 50 uM after 6 mins by agarose gel electrophoresis.
Assay [6] concerns the target T1, DNA topoisomerase 1 (Homo sapiens) (UniProt P11387).
T1 sequence (whole entry): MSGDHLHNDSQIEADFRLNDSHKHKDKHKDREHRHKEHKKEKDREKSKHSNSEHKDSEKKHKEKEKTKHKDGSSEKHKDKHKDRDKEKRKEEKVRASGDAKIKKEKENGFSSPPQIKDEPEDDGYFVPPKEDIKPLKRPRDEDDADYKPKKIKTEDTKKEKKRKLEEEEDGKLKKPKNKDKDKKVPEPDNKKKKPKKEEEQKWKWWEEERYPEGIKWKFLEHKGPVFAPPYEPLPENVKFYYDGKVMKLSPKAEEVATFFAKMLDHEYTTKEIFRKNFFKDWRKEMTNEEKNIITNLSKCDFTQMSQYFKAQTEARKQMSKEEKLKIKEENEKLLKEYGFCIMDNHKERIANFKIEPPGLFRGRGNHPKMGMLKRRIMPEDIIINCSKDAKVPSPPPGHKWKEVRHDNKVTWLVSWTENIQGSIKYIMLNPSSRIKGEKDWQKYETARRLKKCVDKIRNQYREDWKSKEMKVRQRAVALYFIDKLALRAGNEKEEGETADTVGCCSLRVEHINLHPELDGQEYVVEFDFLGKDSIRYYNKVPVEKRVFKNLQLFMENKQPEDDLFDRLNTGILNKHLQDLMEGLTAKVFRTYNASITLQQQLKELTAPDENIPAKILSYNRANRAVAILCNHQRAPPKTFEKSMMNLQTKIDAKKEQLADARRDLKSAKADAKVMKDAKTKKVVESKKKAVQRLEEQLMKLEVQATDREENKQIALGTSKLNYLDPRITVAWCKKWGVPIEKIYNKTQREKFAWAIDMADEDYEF
In words: Inhibition of topoisomerase 1 (unknown origin)-mediated pBR322 DNA relaxation at 50 uM after 30 mins by agarose gel electrophoresis. In outline: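 Topo I relaxation of pBR322 with compound at 30 min, 37 °C, camptothecin positive control. Stopped with SDS/bromophenol blue/glycerol dye, run on 1% agarose in TAE for 1.5 h, Ged Red stained, UV visualized.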

For assay [7], the species on record is Homo sapiens. In words: Poison activity at human topoisomerase 2 assessed as […] at 50 uM after 6 mins by agarose gel electrophoresis.
In assay [8] the test system is DNA. In words: Induction of Escherichia coli pBR322 DNA intercalation assessed as transformation of topoisomerase1-relaxed pBR322 DNA in to supercoiled DNA at 50 uM preincubated for 10 mins followed by topoisomerase-1 addition and measured after 30 mins by agarose gel electrophoresis method. The class given is nucleic-acid assay. In outline: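 Unwinding: pBR322 first relaxed by Topo I in buffer (50 mM Tris-HCl pH 7.5, 50 mM KCl, 10 mM MgCl2, 0.5 mM DTT, 0.1 mM EDTA, 30 μg/mL BSA). 0.1 μg relaxed DNA preincubated with compound 10 min at room temperature, then Topo I (1 U) added, 30 min at 37 °C. Phenol-chloroform stop, SDS/EDTA added, agarose electrophoresis in TAE, UV imaging.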

The test system of assay [9] is DNA. In words: Induction of Escherichia coli pBR322 DNA intercalation assessed as transformation of topoisomerase1-relaxed pBR322 DNA in to supercoiled DNA at 5 uM preincubated for 10 mins followed by topoisomerase-1 addition and measured after 30 mins by agarose gel electrophoresis method. The class given is nucleic-acid assay. In outline: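 0.1 μg relaxed DNA incubated with compound 10 min at room temperature, then Topo I (1 U) added, 37 °C for 30 min. Stopped with phenol-chloroform and SDS/EDTA. Products resolved on agarose gel in TAE and imaged under UV.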

As usually defined, the IC50 is the concentration that inhibits the measured activity by half. A higher IC50 goes with a need for much substance.

Calls of active or inactive are those of the source. No cut-off for these calls is given here.

`COc1cc([C@@H]2c3cc4c(cc3[C@@H](O[C@@H]3O[C@@H]5CO[C@@H](C)O[C@H]5[C@H](O)[C@H]3O)[C@H]3COC(=O)[C@H]23)OCO4)cc(OC)c1O` [ETOPOSIDE]: the concentration for half-maximal inhibition (IC50) was 1210 nM with Raji; 13200 nM in the assay on PC-3; 30300 nM in the assay on MDA-MB-231; 2460 nM in the assay with A549; 28600 nM with HeLa; 580 nM with HL-60. Further, the inhibition entry in the assay filed under Homo sapiens [1] and in the assay listed under Homo sapiens [3] was “Active” throughout. The outcome in the assay listed under Homo sapiens [2] was Active.

Turning to `O=C(O)CN1C(=O)/C(=C/c2nc3ccccc3n2Cc2ccccc2F)SC1=S`, the IC50 in the assay on Raji was 1230 nM; in the assay with PC-3 it was 1860 nM; in the assay on MDA-MB-231, 330 nM; in the assay on A549, 2670 nM; in the assay with HeLa, 640 nM; in the assay with HL-60, 210 nM. Further, the inhibition result in the assay filed under Homo sapiens [1], in the assay listed under Homo sapiens [4] and in the assay listed under Homo sapiens [5] was “Active” in each case. Besides, the inhibition entry in [6] is “inactive”. Besides, the result in the assay listed under Homo sapiens [7] and in the assay with DNA [8] was inactive.

Consider `CC[n+]1c(-c2ccccc2)c2cc(N)ccc2c2ccc(N)cc21`, for which the outcome with DNA [9] was Active.

As to `Cc1ccc(Cn2c(/C=C3\SC(=S)N(CC(=O)O)C3=O)nc3ccccc32)cc1`, the concentration for half-maximal inhibition (IC50) with Raji came to 960 nM; in the assay with PC-3, 2640 nM; in the assay with MDA-MB-231, 1040 nM; with A549 it was 3220 nM; in the assay with HeLa, 1280 nM; with HL-60, 540 nM. Also, the inhibition entry in the assay listed under Homo sapiens [1], in the assay listed under Homo sapiens [4] and in the assay filed under Homo sapiens [5] was “Active” in each case. Besides, the inhibition result in assay [6] was “inactive”. The result in the assay filed under Homo sapiens [7] and in the assay with DNA [8] was inactive.
